MIN6 prolif: inducers of MIN6 beta-cell proliferation, primary screen, ATP luminescence, uHTS | hit rate 0.29% among 330,000 | MIN6 cells proliferation, ATPlite luminescence, 48 h; cells starved in 0.2% serum; 100% = growth in 10% serum | proliferation, % at 10 µM;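 active means compounds whose signal lies at least 3.5 SD above the mean of all wells on their plate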;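 further: 0% = DMSO-treated cells in low-serum medium and 100% = 10% serum control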
FLuc act counter: FLuc activators, initial screening, artefact control for FLuc-dependent activation tests, biochemical, ATPlite luminescence | Luciferin 4-monooxygenase (Photinus pyralis), P08659 | ATPlite luciferase biochemical, 10 min; 0 = ATP-free wells, 1 = DMSO control | activation factor at 10 µM | 200,000 tested, under 10 active | AID 1027, 2008;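 active means luciferase activation factor, scaled between plate controls, of at least 2 with compound at 10 µM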
Target sequence (P08659 whole entry, looked up): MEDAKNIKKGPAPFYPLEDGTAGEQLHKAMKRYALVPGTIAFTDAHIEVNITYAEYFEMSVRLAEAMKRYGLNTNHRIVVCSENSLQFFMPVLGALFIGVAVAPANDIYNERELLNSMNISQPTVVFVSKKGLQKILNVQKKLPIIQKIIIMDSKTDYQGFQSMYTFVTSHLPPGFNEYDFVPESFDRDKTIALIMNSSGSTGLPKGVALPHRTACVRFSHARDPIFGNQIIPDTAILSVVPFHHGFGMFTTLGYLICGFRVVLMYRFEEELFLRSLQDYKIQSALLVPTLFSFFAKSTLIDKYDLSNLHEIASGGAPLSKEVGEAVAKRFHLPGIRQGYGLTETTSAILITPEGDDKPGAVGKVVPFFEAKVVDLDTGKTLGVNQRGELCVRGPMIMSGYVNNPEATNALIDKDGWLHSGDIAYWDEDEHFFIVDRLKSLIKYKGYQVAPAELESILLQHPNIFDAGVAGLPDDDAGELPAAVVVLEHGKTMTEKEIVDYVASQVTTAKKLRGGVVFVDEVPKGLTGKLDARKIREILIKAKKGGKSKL
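Assay system – cell-free luciferase reagent · Medium – PBS-based ATP solution · Dosing – test compounds dosed from 2 mM stocks in 100% DMSO · Timing – 10 min, room temperature · Technique – light output (luminescence) · Measure – luminescence gain marking luciferase activators · Controls – No-ATP low control, compound-free enzyme-plus-ATP high control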
PPC-1+TRAIL kill: compounds killing PPC-1 cancer cells with TRAIL present, primary screen, TRAIL potentiator project, ATPLite luminescence, uHTS; PPC-1 cells + TRAIL, ATPLite viability luminescence; cell killing (% activity), % at 4 µM or 5 µM; hit rate 0.41% among 220,000; AID 1443, 2008;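 active means cell killing above 50% in the first pass at 4 µM, then a duplicate retest at 5 µM averaging 50% or more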;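 further: plate controls were cells with TRAIL plus DMSO for no effect and medium-only wells lacking cells for full effect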
FLuc inhib CS: firefly luciferase enzyme inhibitors, primary screen, artefact control for luciferase-based inhibitor screens, biochemical, luminescence, ATPLite | AID 1006, 2008 | 10 min | Luciferin 4-monooxygenase (Photinus pyralis), P08659 | inhibition, % at 10 µM | hit rate 1.5% among 200,000;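 active means inhibition above about 50% when tested at 10 µM, limit read from the data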
TRAIL sens C8: viability loss with TRAIL in NB7+C8 cells, primary screen, TRAIL sensitizer project, cell-based, ATPlite luminescence; inhibition (viability loss, TRAIL sensitization), % at 10 µM; hit rate 1% among 360,000;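 active means compounds causing at least 50% loss of cell viability in the single-dose screen, relative to plate controls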
hiPSC survival: enhancers of single-cell hiPSC survival, primary screen, ATPlite luminescence. 100% = ROCK inhibitor wells, 0% = DMSO. survival enhancement, % at 20 µM. hit rate 0.044% among 360,000. AID 602274, 2012; in the data active means survival enhancement above about 18%;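 further: cells exposed to compounds for 16 hours before the ATP read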
Active calls of the source: *; nt = no result given. Rows were chosen to be rich in hits. Some 1.8% of all compounds tested hit in one or more screens of this group.

SMILES	MIN6 prolif	FLuc act counter	PPC-1+TRAIL kill	FLuc inhib CS	TRAIL sens C8	hiPSC survival
O=C(c1ccc2oc(Cc3ccc(Cl)cc3)nc2c1)N1CC[C@H](O)C1	-5.1	nt	nt	nt	-11.1	0.2
COC(=O)Cc1ccc(NC(=S)N2CCCC(CO)C2)cc1 (centres undefined)	-4.9	0.1	63.0*	93.2*	75.2*	-1.2
CCOc1ccc2nc(/N=C/c3c(C)[nH]n(-c4ccc(C)cc4)c3=O)sc2c1	0.0	0.3	35.4	65.4*	37.2	-2.1
CC(C)CC1C(=O)N(Cc2cn(CCC3OCCO3)nn2)CCS(=O)(=O)N1Cc1ccc(-c2ccncc2)cc1 (centres undefined)	nt	nt	nt	nt	10.7	-0.8
Cc1[nH]n(C(N)=S)c(=O)c1N=Nc1cc(-c2ccc(Br)cc2)[nH]n1	-1.5	0.4	8.5	56.4*	22.5	-1.5
CCOC(=O)c1cc(C#N)c(SCC(=O)OC)[nH]c1=O	-4.2	nt	-14.4	nt	-8.1	0.5
CC(C)(C)C1CCC(=NNC(=O)C2COc3ccccc3O2)CC1 (centres undefined)	0.0	nt	nt	nt	-9.9	-0.5
Cc1ccsc1/C=C1/C(=O)NN(c2ccccc2)C1=O	-1.9	0.4	-10.3	59.3*	7.5	-0.3
CC(=NC1CCCCC1)C1=C(O)c2ccccc2C1=O	-1.7	0.4	35.0	57.5*	22.2	-3.6
CC(C)Oc1ccc(C(=O)Nc2nnc(SCC(=O)N3CCOCC3)s2)cc1	0.0	0	93.6*	97.2*	98.0*	-4.2
Cc1ccc2nc(NC(=O)c3ccc4ncsc4c3)sc2c1	-3.5	0.6	32.2	40.9	39.1	-0.7
Fc1cccc(CSc2ccc(-c3ccc4c(c3)OCO4)nn2)c1	0.0	1	12.2	4.5	8.2	-0.9
CN=c1scc(C)n1/N=C/c1cc(Br)c(O)c(Br)c1	0.0	0.7	10.1	32.0	4.4	0.4
O=C(Nc1ccc(F)cc1)c1csc(Cc2ccccc2)n1	-1.2	0.5	13.2	52.7*	8.2	-0.1
CC(=O)N1CCc2c(sc(NC(=O)c3ccc([N+](=O)[O-])o3)c2C#N)C1	nt	0.8	39.8	20.6	20.2	-1.7
CC1(C(=O)NS(=O)(=O)c2ccc(Cl)s2)CCN1C(=O)C1(c2ccc(Cl)cc2)CC1 (centres undefined)	nt	nt	nt	nt	-15.9	2.5
CC(=O)c1sc(N/N=C\c2ccccc2O)nc1C	-5.3	0.3	nt	68.2*	35.0	-2.4
COc1cccc(/C=N/NC(=O)N/N=C/c2cccc(OC)c2O)c1O	-1.2	nt	nt	nt	18.3	-0.5
Cc1nc2c(o1)C(=O)c1ccccc1C2=Nc1ccccc1	nt	nt	nt	nt	94.6*	-2.5
Cc1csc(SCC(=O)c2cc(C)n(Cc3cccs3)c2C)n1	-3.2	0.1	30.3	88.8*	78.9*	-3.9
Cc1cc(-c2nnc3n2N=C(c2ccccc2Br)CS3)n[nH]1	-0.8	nt	-10.5	nt	9.6	-0.4
O=C(NCCNC(=O)c1ccccn1)c1ccc(-c2ccccc2)cc1	-4.1	nt	nt	nt	6.5	-0.5
O=C(Cc1ccccc1)O/N=C1\CCCc2ccccc21	1.1	0.8	13.3	23.8	-1.0	-0.3
C/C(=N\Nc1nc(C)cc(-c2ccccc2)n1)c1cccc(N)c1	-3.9	nt	nt	nt	51.2*	-0.4
COc1ccccc1N1C(=O)CC(Sc2nccc(C)n2)C1=O (centres undefined)	5.5	1.1	26.8	-5.5	6.2	-0.8
SMILES	MIN6 prolif	FLuc act counter	PPC-1+TRAIL kill	FLuc inhib CS	TRAIL sens C8	hiPSC survival
CN(C)CCCn1cnc2c(c1=N)C(c1ccccc1)c1ccc3ccccc3c1O2 (centres undefined)	-4.8	nt	nt	nt	70.5*	-0.2
Cc1cccnc1NC(=O)c1sc2ccccc2c1Cl	-1.4	nt	nt	nt	54.1*	-0.3
CC1(C)CC(=O)c2sc(NC(=O)c3ccc4ncsc4c3)nc2C1	-6.1	0.5	16.2	54.7*	25.4	-1.4
CCN(CC)c1ccc(C2NC(=O)c3ccccc3N2)cc1 (centres undefined)	nt	nt	nt	nt	91.9*	-4.7
CN(C)c1ccc(C=c2c3cc([N+](=O)[O-])ccc3n3c2cc(-c2ccccc2)[n+]3C)cc1	nt	nt	nt	nt	75.8*	-3.6
CCOC(=O)Cc1ccc2sc(-c3ccccc3)nc2c1	-3.1	0.3	-5.3	73.6*	39.0	-1.4
CC(C)c1nc(CNC(=O)C2CCC(=O)N(CCc3cccc(F)c3)C2)cs1 (centres undefined)	-1.2	nt	nt	nt	-4.6	-0.3

Screening results (PubChem BioAssay)
